This note sets out measurements from ChEMBL document CHEMBL1157635, “Synthesis, radiofluorination, and hypoxia-selective studies of FRAZ: A configurational and positional analogue of the clinical hypoxia marker, [18F]-FAZA” (Bioorg Med Chem, 2010).

The term logP denotes the decadic logarithm of the partition coefficient of the neutral form, usually between octanol and water.

Series [1] is described as follows: Partition coefficient, log P by HPLC. The class given is physicochemical. The following applies: octanol/water. Summed up: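 Reverse-phase analytical HPLC with a gradient solvent system. Retention time compared with IAZA, FAZA and AZA standards, and P interpolated from a plot.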
The test system of a further series is HCT-116. The series is described as follows: Hypoxia radiosensitization activity in human HCT116 cells assessed as sensitizer enhancement ratio at 100 uM after 24 hrs by [60]Co X-ray source based clonogenic survival assay. It counts as functional. Summed up: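 HCT-116 cells pre-incubated 20 h, then exposed to 100 µM (from 10 mM stock in 95% ethanol) for 24 h. Hypoxic dishes degassed by six vacuum/N2 cycles, normoxic kept in air, then shaken 30 min. Irradiated with 60Co at 0–20 Gy. Cells replated and grown 10–14 days at 37 °C, colonies stained, surviving fractions counted, triplicate.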

Series [2] has as its system EMT6. The series is described as follows: Toxicity in mouse EMT6 cells at < 10 mM assessed as reduction of cell survival after 72 hrs by MTT assay. The note with it: emt6, 72 h. It counts as cell-based. The procedure, abridged: (§1)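 Exponentially growing cells seeded at 8 × 10² cells/well and pre-incubated 24 h at 37 °C (5% CO2). Compound added in growth medium over 10^-7 to 10^-3 M, with medium-only controls, for 72 h. MTT then added for 4 h, formazan dissolved in DMSO and absorbance read at 540 nm.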

Series [3] can be described thus: Toxicity in Kirsten virus transformed mouse KBALB cells at < 10 mM assessed as reduction of cell survival after 72 hrs by MTT assay. The class given is cell-based. The procedure, abridged: as §1
In general terms: Tetrazolium assays rely on reduction of a dye to a coloured formazan, in cell work by metabolically active cells.

A short description of series [4]: Toxicity in Kirsten virus transformed mouse KBALB-STK cells at < 10 mM assessed as reduction of cell survival after 72 hrs by MTT assay. The class given is cell-based. Summed up:
as §1

A further series relates to 143B. The series is described as follows: Toxicity in human 143B cells at < 10 mM assessed as reduction of cell survival after 72 hrs by MTT assay. The class given is cell-based. Summed up: as §1
Series [5] in a line: Toxicity in human 143B-LTK cells at < 10 mM assessed as reduction of cell survival after 72 hrs by MTT assay. The class given is cell-based. The procedure, abridged:
as §1

Series [6] relates to EMT6. The series is described as follows: Toxicity in mouse EMT6 cells at 1 mM assessed as reduction of cell survival after 72 hrs by MTT assay. The class given is cell-based. The following applies: emt6, 72 h, 1000 µM. Summed up:
as §1

`O=[N+]([O-])c1nccn1[C@H]1O[C@H](CF)[C@@H](O)[C@@H]1O` gave a logP in series [1] of 1.1. For the same molecule, the Ratio in the series on HCT-116 came out at 1.25.
Regarding `O=[N+]([O-])c1nccn1[C@H]1O[C@H](CO)[C@@H](O)[C@H]1F`, the logP in series [1] was found to be 1.08. Moreover, the Activity result (in the series with EMT6 [2]; in series [3]; in series [4]; with 143B; in series [5]; with EMT6 [6]) was “Non-toxic” in each case. Moreover, the Ratio with HCT-116 stood at 1.4.
